Test system: U2OS
Assay: Multiplex assay against U2OS
Assay type: toxicity, cell-based
Settings: human
In short: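 Cells were classed with CellPathfinder machine-learning gating, first as Hoechst high-intensity objects or normal cells, then (normal cells) as healthy, pyknosed or fragmented nuclei, and finally (pyknosed cells) as mitotic or apoptotic. Staining of live cells at seeding used Hoechst33342, BioTracker Green Microtubule Cytoskeleton Dye, MitoTracker Red and Annexin V Alexa Fluor 680, with imaging on a CQ1 microscope at 37°C and 5% CO2 after compound addition. Tubulin, mitochondrial-mass and membrane-permeability phenotypes are per cents of healthy-nucleus cells.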

[1] = 12 h, 1 µM, compound concentration 1 uM, replicate 1
[2] = 12 h, 1 µM, compound concentration 1 uM, replicate 2
[3] = 12 h, 10 µM, compound concentration 10 uM, replicate 1
[4] = 12 h, 10 µM, compound concentration 10 uM, replicate 2
[5] = 24 h, 1 µM, compound concentration 1 uM, replicate 1
[6] = 24 h, 1 µM, compound concentration 1 uM, replicate 2
[7] = 24 h, 10 µM, compound concentration 10 uM, replicate 1
[8] = 24 h, 10 µM, compound concentration 10 uM, replicate 2
[9] = 48 h, 1 µM, compound concentration 1 uM, replicate 1
[10] = 48 h, 1 µM, compound concentration 1 uM, replicate 2
[11] = 48 h, 10 µM, compound concentration 10 uM, replicate 1
[12] = 48 h, 10 µM, compound concentration 10 uM, replicate 2

C=CCN1C[C@H](C(=O)N(CCCN(C)C)C(=O)NCC)C[C@@H]2c3cccc4[nH]cc(c34)C[C@H]21 [CABERGOLINE]
Population Apoptotic (%) [1]: 86% | Population Fragmented Nuclei (%) [1]: 13% | Population Healthy Nuclei (%) [1]: 72% | Population Hoechst High Intensity Objects (%) [1]: 2% | Population Membrane Permeable-Phenotype (%) [1]: 3% | Population Mitochondria Different-Phenotype (%) [1]: 1% | Population Mitotic Cells (%) [1]: 13% | Population Normal (%) [1]: 97% | Population Pyknosed Nuclei (%) [1]: 13% | Population Tubulin-Different-Phenotype (%) [1]: 1% | Total Cell Count [1]: 228 | Population Apoptotic (%) [2]: 57% | Population Fragmented Nuclei (%) [2]: 9% | Population Healthy Nuclei (%) [2]: 84% | Population Hoechst High Intensity Objects (%) [2]: 3% | Population Membrane Permeable-Phenotype (%) [2]: 8% | Population Mitochondria Different-Phenotype (%) [2]: 4% | Population Mitotic Cells (%) [2]: 42% | Population Normal (%) [2]: 96% | Population Pyknosed Nuclei (%) [2]: 5% | Population Tubulin-Different-Phenotype (%) [2]: 5% | Total Cell Count [2]: 129 | Population Apoptotic (%) [3]: 69% | Population Fragmented Nuclei (%) [3]: 35% | Population Healthy Nuclei (%) [3]: 52% | Population Hoechst High Intensity Objects (%) [3]: 3% | Population Membrane Permeable-Phenotype (%) [3]: 15% | Population Mitochondria Different-Phenotype (%) [3]: 9% | Population Mitotic Cells (%) [3]: 30% | Population Normal (%) [3]: 96% | Population Pyknosed Nuclei (%) [3]: 11% | Population Tubulin-Different-Phenotype (%) [3]: 11% | Total Cell Count [3]: 228 | Population Apoptotic (%) [4]: 64% | Population Fragmented Nuclei (%) [4]: 17% | Population Healthy Nuclei (%) [4]: 70% | Population Hoechst High Intensity Objects (%) [4]: 2% | Population Membrane Permeable-Phenotype (%) [4]: 13% | Population Mitochondria Different-Phenotype (%) [4]: 21% | Population Mitotic Cells (%) [4]: 35% | Population Normal (%) [4]: 97% | Population Pyknosed Nuclei (%) [4]: 12% | Population Tubulin-Different-Phenotype (%) [4]: 9% | Total Cell Count [4]: 143 | Population Apoptotic (%) [5]: 82% | Population Fragmented Nuclei (%) [5]: 15% | Population Healthy Nuclei (%) [5]: 74% | Population Hoechst High Intensity Objects (%) [5]: 3% | Population Membrane Permeable-Phenotype (%) [5]: 1% | Population Mitochondria Different-Phenotype (%) [5]: 1% | Population Mitotic Cells (%) [5]: 17% | Population Normal (%) [5]: 96% | Population Pyknosed Nuclei (%) [5]: 10% | Population Tubulin-Different-Phenotype (%) [5]: 0% | Total Cell Count [5]: 295 | Population Apoptotic (%) [6]: 64% | Population Fragmented Nuclei (%) [6]: 7% | Population Healthy Nuclei (%) [6]: 83% | Population Hoechst High Intensity Objects (%) [6]: 1% | Population Membrane Permeable-Phenotype (%) [6]: 9% | Population Mitochondria Different-Phenotype (%) [6]: 4% | Population Mitotic Cells (%) [6]: 35% | Population Normal (%) [6]: 98% | Population Pyknosed Nuclei (%) [6]: 8% | Population Tubulin-Different-Phenotype (%) [6]: 6% | Total Cell Count [6]: 162 | Population Apoptotic (%) [7]: 65% | Population Fragmented Nuclei (%) [7]: 33% | Population Healthy Nuclei (%) [7]: 54% | Population Hoechst High Intensity Objects (%) [7]: 3% | Population Membrane Permeable-Phenotype (%) [7]: 10% | Population Mitochondria Different-Phenotype (%) [7]: 5% | Population Mitotic Cells (%) [7]: 34% | Population Normal (%) [7]: 96% | Population Pyknosed Nuclei (%) [7]: 11% | Population Tubulin-Different-Phenotype (%) [7]: 4% | Total Cell Count [7]: 228 | Population Apoptotic (%) [8]: 88% | Population Fragmented Nuclei (%) [8]: 14% | Population Healthy Nuclei (%) [8]: 75% | Population Hoechst High Intensity Objects (%) [8]: 2% | Population Membrane Permeable-Phenotype (%) [8]: 13% | Population Mitochondria Different-Phenotype (%) [8]: 12% | Population Mitotic Cells (%) [8]: 11% | Population Normal (%) [8]: 97% | Population Pyknosed Nuclei (%) [8]: 10% | Population Tubulin-Different-Phenotype (%) [8]: 10% | Total Cell Count [8]: 165 | Population Apoptotic (%) [9]: 88% | Population Fragmented Nuclei (%) [9]: 13% | Population Healthy Nuclei (%) [9]: 77% | Population Hoechst High Intensity Objects (%) [9]: 2% | Population Membrane Permeable-Phenotype (%) [9]: 5% | Population Mitochondria Different-Phenotype (%) [9]: 1% | Population Mitotic Cells (%) [9]: 11% | Population Normal (%) [9]: 97% | Population Pyknosed Nuclei (%) [9]: 8% | Population Tubulin-Different-Phenotype (%) [9]: 3% | Total Cell Count [9]: 405 | Population Apoptotic (%) [10]: 93% | Population Healthy Nuclei (%) [10]: 73% | Population Hoechst High Intensity Objects (%) [10]: 3% | Population Membrane Permeable-Phenotype (%) [10]: 4% | Population Mitochondria Different-Phenotype (%) [10]: 4% | Population Mitotic Cells (%) [10]: 6% | Population Normal (%) [10]: 96% | Population Pyknosed Nuclei (%) [10]: 13% | Total Cell Count [10]: 221 | Population Apoptotic (%) [11]: 86% | Population Fragmented Nuclei (%) [11]: 30% | Population Healthy Nuclei (%) [11]: 57% | Population Hoechst High Intensity Objects (%) [11]: 3% | Population Membrane Permeable-Phenotype (%) [11]: 7% | Population Mitochondria Different-Phenotype (%) [11]: 1% | Population Mitotic Cells (%) [11]: 13% | Population Normal (%) [11]: 96% | Population Pyknosed Nuclei (%) [11]: 12% | Population Tubulin-Different-Phenotype (%) [11]: 3% | Total Cell Count [11]: 303 | Population Apoptotic (%) [12]: 87% | Population Fragmented Nuclei (%) [12]: 13% | Population Healthy Nuclei (%) [12]: 66% | Population Hoechst High Intensity Objects (%) [12]: 4% | Population Membrane Permeable-Phenotype (%) [12]: 9% | Population Mitochondria Different-Phenotype (%) [12]: 9% | Population Mitotic Cells (%) [12]: 12% | Population Normal (%) [12]: 95% | Population Pyknosed Nuclei (%) [12]: 20% | Population Tubulin-Different-Phenotype (%) [12]: 5% | Total Cell Count [12]: 206

From ChEMBL document CHEMBL5058577, “EUbOPEN Chemogenomics Library 2 (Multiplex)” (2022)
